Laboratory results taken from ChEMBL document CHEMBL1123247, “Nucleoside conjugates. 7. Synthesis and antitumor activity of 1-beta-D-arabinofuranosylcytosine conjugates of ether lipids” (J Med Chem, 1986).

Key:
P388 [1] = assay: Antitumor activity was determined against the ip implanted P388 leukemia in mice by 45-day survivors in mice at 60 mg/kg (1-5qd treatment schedule) dosage; type: functional, Mus musculus; conditions: route intraperitoneal
How it was run: (§1)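 DBA/2J mice, 23-33 g, in groups of 6, were inoculated ip with 1×10^6 P388 cells on day 0. Dosing was ip from 24 h on the stated schedules, in 0.9% NaCl with 0.5% Tween-80 (sonicated solution or suspension). Survival was followed daily until death or 45 days. Median T/C was calculated from survivors per NCI protocols, with ILS = (T/C − 1) × 100.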

P388 [2] = assay: Antitumor activity was determined against the ip implanted P388 leukemia in mice by percent increase in life span at 60 mg/kg (1-5qd treatment schedule) dosage; type: functional, Mus musculus; conditions: route intraperitoneal; how it was run: as §1
P388 [3] = assay: Antitumor activity against ip implanted P388 leukemia in mice expressed as active dose range (1 qd treatment schedule) required to produce increase in life span by >25% was determined; Range is 200-500; type: functional, Mus musculus
How it was run: (§2)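 P388 leukemia: 1 × 10^6 cells were given ip on day 0 to DBA/2J mice, groups of 6 (23-33 g). Treatment was ip from 24 h after inoculation, vehicle 0.9% NaCl with 0.5% Tween-80. Mice were observed daily until death or 45 days. Median survival T/C was calculated from survivors per NCI protocols, and ILS = (T/C − 1) × 100. Active range means doses giving ILS ≥25%; optimal dose means greatest ILS.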

P388 [4] = assay: Antitumor activity was determined against the ip implanted P388 leukemia in mice by percent median survival rate (treated/control) at 133 mg/kg (treatment of 1,5,9qd schedule) dosage; >45.0/11.0; type: functional, Mus musculus; conditions: route intraperitoneal; how it was run: as §1
L1210 [5] = assay: Antitumor activity against the ip implanted L1210 leukemia in mice expressed as optimal dose (1 qd treatment schedule) required to produce greatest increase in life span was determined; type: functional, Mus musculus
How it was run: (§3)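 DBA/2J mice, groups of 6 (23-28 g), were inoculated ip with 1 × 10^6 L1210 cells on day 0. Dosing was ip from 24 h, in 0.9% NaCl with 0.5% Tween-80 (sonicated solution or suspension). Mice were observed daily until death or day 45. Median survival T/C followed NCI protocols, and ILS = (T/C − 1) × 100. Active range means doses giving ILS ≥25%; optimal dose means greatest ILS.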

P388 [6] = assay: Antitumor activity was determined against the ip implanted P388 leukemia in mice by change in […] at 133 mg/kg (treatment of 1,5,9qd schedule) dosage; type: functional, Mus musculus; conditions: route intraperitoneal
How it was run: (§4)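 P388 leukemia, 1×10^6 cells implanted ip on day 0 into DBA/2J mice, groups of 6 (wt 23-33 g). Dosing ip started 24 h post-inoculation, vehicle 0.9% NaCl containing 0.5% Tween-80. Animals were observed daily until death or 45 days. Outputs were weight change, median survival T/C from survivors per NCI protocols, and %ILS = (T/C − 1) × 100.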

L1210 [7] = assay: Antitumor activity against the ic implanted L1210 lymphoid leukemia in mice expressed as optimal dose (1-5qd treatment schedule) required to produce greatest increase in life span was determined; type: functional, Mus musculus
How it was run: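 DBA/2J mice, groups of 6 (26-32 g), got 1 × 10^5 L1210 cells ic on day 0. Dosing was ip starting 24 h later, as a sonicated solution or suspension in 0.9% NaCl with 0.5% Tween-80, over a wide dose range. Mice were followed daily until death. Median survival T/C was taken from survivors per NCI protocols, and ILS = (T/C − 1) × 100. Active range means doses giving ILS ≥25%; optimal dose means greatest ILS.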

P388 [8] = assay: Antitumor activity against the ip implanted P388 leukemia in mice expressed as optimal dose (1 qd treatment schedule) required to produce greatest increase in life span was determined; type: functional, Mus musculus; how it was run: as §2
P388 [9] = assay: (§5) Antitumor activity against the ip implanted P388 leukemia in mice expressed as optimal dose (1-5qd treatment schedule) required to produce greatest increase in life span was determined; type: functional, Mus musculus; set-up: unit: mg/kg; how it was run: as §2
L1210 [10] = assay: Antitumor activity against the ip implanted L1210 leukemia in mice expressed as optimal dose (1-5qd treatment schedule) required to produce greatest increase in life span was determined; type: functional, Mus musculus; how it was run: as §3
P388 [11] = assay: Antitumor activity was determined against the ip implanted P388 leukemia in mice by change in […] at 60 mg/kg (1-5qd treatment schedule) dosage; type: functional, Mus musculus; conditions: route intraperitoneal; how it was run: as §4
P388 [12] = assay: Antitumor activity against the ip implanted P388 leukemia in mice expressed as optimal dose (1,5,9qd treatment schedule) required to produce greatest increase in life span was determined; type: functional, Mus musculus; set-up: unit: mg/kg; how it was run: as §2
P388 [13] = assay: Antitumor activity was determined against the ip implanted P388 leukemia in mice by percent increase in life span at 133 mg/kg (treatment of 1,5,9qd schedule) dosage; type: functional, Mus musculus; conditions: route intraperitoneal; how it was run: as §1
P388 [14] = assay: Antitumor activity against ip implanted P388 leukemia in mice expressed as active dose range (1-5qd treatment schedule) required to produce increase in life span by >25% was determined; Range is 40-80; type: functional, Mus musculus; how it was run: as §2
P388 [15] = assay: Antitumor activity was determined against the ip implanted P388 leukemia in mice by 45-day survivors in mice at 133 mg/kg (treatment of 1,5,9qd schedule) dosage; type: functional, Mus musculus; conditions: route intraperitoneal; how it was run: as §1
L1210 [16] = assay: Antitumor activity was determined against the ip implanted L1210 leukemia in mice by change in […] at 400 mg/kg (treatment of 1qd schedule) dosage; type: functional, Mus musculus; conditions: route intraperitoneal
How it was run: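 DBA/2J mice, 6 per group (wt 23-28 g), inoculated ip with 1×10^6 L1210 cells on day 0. Treatment was given ip in 0.9% NaCl with 0.5% Tween-80, starting 24 h later. Weight change was taken on day 8. Mice were observed daily until death or 45 days. Median survival T/C and %ILS = (T/C − 1) × 100 came from survivors per NCI protocols, and 45-day survivors were counted.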

L1210 [17] = assay: Antitumor activity was determined against the ip implanted L1210 leukemia in mice by 45-day survivors in mice at 400 mg/kg (treatment of 1qd schedule) dosage; type: functional, Mus musculus; conditions: route intraperitoneal
How it was run: (§6)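 DBA/2J mice in groups of 6 (wt 23-28 g) were inoculated ip with 1×10^6 L1210 cells on day 0. Dosing was ip from 24 h, in 0.9% NaCl with 0.5% Tween-80 (conjugates sonicated), across a range of doses. Mice were observed daily until death or 45 days. Median T/C was computed from survivors per NCI protocols, and ILS = (T/C − 1)×100.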

L1210 [18] = assay: Antitumor activity was determined against the ip implanted L1210 leukemia in mice by percent increase in life span at 400 mg/kg (treatment of 1qd schedule) dosage; type: functional, Mus musculus; conditions: route intraperitoneal; how it was run: as §6
P388 [19] = assay: as §5; type: functional, Mus musculus; how it was run: as §2
P388 [20] = assay: Antitumor activity was determined against the ip implanted P388 leukemia in mice by percent increase in life span at 500 mg/kg (treatment of 1qd schedule) dosage; type: functional, Mus musculus; conditions: route intraperitoneal; how it was run: as §1
P388 [21] = assay: Antitumor activity was determined against the ip implanted P388 leukemia in mice by change in […] at 500 mg/kg (treatment of 1qd schedule) dosage; type: functional, Mus musculus; conditions: route intraperitoneal; how it was run: as §4
P388 [22] = assay: Antitumor activity was determined against the ip implanted P388 leukemia in mice by 45-day survivors in mice at 500 mg/kg (treatment of 1qd schedule) dosage; type: functional, Mus musculus; conditions: route intraperitoneal; how it was run: as §1
L1210 [23] = assay: Antitumor activity was determined against the ip implanted L1210 leukemia in mice by median survival time at 100 mg/kg (treatment of 1-5qd schedule) dosage; 23.0/7.0; conditions: route intraperitoneal

| SMILES | Survivors (P388 [1]) | ILS (P388 [2]) | Active dose range (P388 [3]) [mg/kg/day] | T/C (P388 [4]) [%] | Optimal dose (L1210 [5]) [mg/kg/day] | Weight change (P388 [6]) [g mouse-1] | Optimal dose (L1210 [7]) [mg] | Optimal dose (P388 [8]) [mg] | Optimal dose (P388 [9]) [mg] | Optimal dose (L1210 [10]) [mg] | Weight change (P388 [11]) [g mouse-1] | Optimal dose (P388 [12]) [mg] | ILS (P388 [13]) | Active dose range (P388 [14]) [mg/kg/day] | Survivors (P388 [15]) | Weight change (L1210 [16]) [g mouse-1] | Survivors (L1210 [17]) | ILS (L1210 [18]) | Optimal dose (P388 [19]) [mg] | ILS (P388 [20]) | further results |
| --- | --- | --- | --- | --- | --- | --- | --- | --- | --- | --- | --- | --- | --- | --- | --- | --- | --- | --- | --- | --- | --- |
| CCCCCCCCCCCCCCCC(=O)OC[C@H](COP(=O)(O)OP(=O)(O)OC[C@H]1O[C@@H](n2ccc(N)nc2=O)[C@@H](O)[C@@H]1O)OC(=O)CCCCCCCCCCCCCCC | 5 | >309 | 200 | >45 | 300 | -1.43 | 80 | 500 | 60 | 40 | -1.92 | 133 | >309 | 40 | 4 |  |  |  |  |  |  |
| CCCCCCCCCCCCCCCCOCC(COP(=O)(O)OP(=O)(O)OC[C@H]1O[C@@H](n2ccc(N)nc2=O)[C@@H](O)[C@@H]1O)OC(=O)CCCCCCCCCCCCCCC (mixture of isomers) |  |  |  | >45 | 400 | -0.25 | 100 | 300 |  | 80 |  | 133 | >309 |  | 4 | 1.47 | 0 | 293 | 60 |  |  |
| Nc1ccn([C@@H]2O[C@H](CO)[C@@H](O)[C@@H]2O)c(=O)n1 [CYTARABINE] |  |  |  |  | 400 |  | 300 | 500 |  | 200 |  |  |  |  |  | 2.37 | 0 | 19 | 200 | 36 | Weight change (P388 [21]): 0.72 g mouse-1; Survivors (P388 [22]): 0 |
| CCCCCCCCCCCCCCCCCCOCC(COP(=O)(O)OP(=O)(O)OC[C@H]1O[C@@H](n2ccc(N)nc2=O)[C@@H](O)[C@@H]1O)OC(=O)CCCCCCCCCCCCCCC (mixture of isomers) | 0 | 109 | 200 |  | 400 |  |  | 500 | 60 | 100 | -0.12 | 67 |  | 40 |  | -1 | 0 | 257 |  | >309 | median survival time (L1210 [23]): 23 days; Weight change (P388 [21]): -0.07 g mouse-1; Survivors (P388 [22]): 4 |
